NF-kB neuron act – NF-kB expression increase, human neuronal cells. 190,000 tested, 1.6% active. NF-kB reporter expression; hits give high values. fold change at 12.5 µM; in the data active = fold change above about 3.3
STAT1 inh – inhibitors of IFN-gamma induced STAT1 signaling. inhibition, % at 5.5 µM. NIH 3T3 STAT1-luciferase reporter, luminescence. 200,000 tested, 0.35% active;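 active = inhibition above a set limit, the mean inhibition across all tested compounds plus 3 SD, cut at about 34% in these data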;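 also: 0% = IFN-gamma with DMSO and 100% = IFN-gamma with 300 µM nifuroxazide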
STAT1 activator – activators of IFN-gamma induced STAT1 signaling; NIH 3T3 STAT1-luciferase reporter, luminescence; 100% = IFN-gamma alone, no compound; activation (% of control), % at 5.5 µM; 200,000 tested, 2.6% active;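 active = activation above the screen-wide mean activation plus 3 SD, cut at about 130% in these data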;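 also: raw ratio to IFN-gamma control signal so 100% means no change and 0% no light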
STAT3 activator – STAT3 signaling activation; AID 871; 190,000 tested, 0.91% active; activation (% of control), % at 5.6 µM; U3A cells, IL-6 STAT3-luciferase reporter, luminescence; 100% = signal with IL-6 EC80 alone;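 active = activation above the screen-wide mean of compound activation plus 3 SD, cut at about 130% in these data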;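 also: 0% = background luminescence of wells with medium and substrate only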
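Material: STAT1-lacking human U3A cells, STAT3 luciferase reporter | Benchmarks: IL-6-only wells as 100% reference | Probe or stimulus: IL-6 (33 ng/mL) | Timing: Compound 1 h, then IL-6 6 h at 37 °C | Detection: Luminescence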
APP 5'UTR act – activates APP 5'UTR luciferase reporter. SH-SY5Y APP 5'UTR luciferase reporter, luminescence; zero percent = DMSO vehicle wells. activation, % at 2 µM. 190,000 tested, 1% active;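 active = activation above a set limit, based on mean plus 3 SD of controls, cut at about 140% in these data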
STAT3 inh – reduces IL-6 driven STAT3 reporter signal | inhibition, % at 5.5 µM | U3A cells, IL-6 STAT3-luciferase reporter, luminescence; host cell line lacks STAT1 | 190,000 tested, 0.89% active | AID 862;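 active = inhibition above the mean inhibition across all screened compounds plus 3 SD, cut at about 44% in these data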;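 also: 0% = DMSO only wells and 100% = 100 µM nifuroxazide control wells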
STAT1 act conf – STAT1 activation, confirmation assay; 1,200 tested, 97% active; shares compounds with STAT1 activator; activation (% of control), % at 5.7 µM; NIH 3T3 STAT1-luciferase reporter, IFN-gamma potentiation, luminescence; 100% = IFN-gamma EC80 alone, no compound;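 active = activation above a set limit carried over from the earlier primary STAT1 screen, cut at about 140% in these data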;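 also: simple ratio to median IFN-gamma plus DMSO wells so 0% means no light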
NFkB act – counter-screen for STAT1 activators: NF-kappaB activation | shares compounds with STAT1 activator | HEK293T NF-kB luciferase reporter, TNF-alpha stimulated, luminescence; 100% = TNF-alpha with vehicle only | activation (% of control), % at 5.7 µM | 1,200 tested, 43% active | AID 1306;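 active = activation above the mean of solvent-only control wells plus 3 SD, set per campaign, cut at about 130% in these data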;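 also: TNF-alpha given at a submaximal dose yielding about 80% of full reporter signal; values are well signal over median control so 100% means no change and 0% no light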
STAT3 act STAT1c – activates human STAT3, counter-screen to STAT1 activators; shares compounds with STAT1 activator; U3A cells STAT3-luciferase reporter, IL-6, luminescence; cells lack STAT1; 100 = IL-6 alone, no compound effect; activation (% of control), % at 5.7 µM; 1,200 tested, 46% active;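 active = activation above the solvent-only control well mean plus 3 SD, set per plate batch, cut at about 110% in these data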;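 also: 0% = no luminescence and 100% = median IL-6 plus DMSO wells; higher means more STAT3 reporter activation so hits are non-selective activators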
* = called active by the depositor; . = no result given. A selection: hits, their analogues and other compounds. The true share with any hit is near 4.9%.

SMILES	NF-kB neuron act	STAT1 inh	STAT1 activator	STAT3 activator	APP 5'UTR act	STAT3 inh	STAT1 act conf	NFkB act	STAT3 act STAT1c
CC(=O)Nc1ccc(N(C(=O)c2ccco2)C(C(=O)NC2CCCC2)c2ccc(N3CCOCC3)cc2)cc1 (centres undefined)	0.8	-7.4	104.6	113.2	5.6	-8.8	.	.	.
O=C(NC1CC1)C1=C[C@H](C2CCCCC2)C[C@H](OCc2ccc(CO)cc2)O1	1.12	-60.5	158.1*	.	-0.6	.	105.4	100.8	93.9
COc1ccc(-n2c(C)cc(C(=O)Cn3nnc4ccccc4c3=O)c2C)cc1	1.32	-61.7	155.2*	106.5	18.4	0.2	176.4*	105.7	99.5
O=C(CSc1nnc2ccccn12)c1ccc2c(c1)OCCO2	3.17	-62.4	158.1*	111.6	123.2	-10.2	186.2*	131.6	130.5*
COc1ccc(C(=O)/C=C/c2cn(CC(O)CN3CCOCC3)c3ccccc23)cc1 (centres undefined)	0.73	-18.6	116.6	105.5	4.7	-4.3	.	.	.
O=C1c2ccccc2C(=O)N1CCc1c[nH]c2ccccc12	4.63*	-65.3	158.3*	97.9	100.7	9.4	177.4*	128.6	98.5
CCOc1cccc(CN2CCN(Cc3ccc(C)o3)C(CCO)C2)c1O (centres undefined)	1	1.2	97.6	109.1	14.8	-5.7	.	.	.
Clc1ccccc1Nc1nc(-c2cccnc2)cs1	7.8*	-76.5	168.2*	102.4	195.4*	-0.5	225.9*	134.1*	110.8*
Cc1oc(-c2ccc(-c3ccccc3)cc2)nc1CN1CCN(CC(=O)N(C)C)CC1	2.05	-61.5	154.9*	129.1	90.1	-28.6	191.2*	129.7	128.2*
O=C(CCS(=O)(=O)c1ccc(Cl)cc1)NCCc1c[nH]c2ccccc12	0.93	3.0	96.5	125.0	1.6	-27.7	.	.	.
COC(=O)Cc1ccc2sc(-c3ccccc3)nc2c1	9.21*	-63.7	156.7*	91.3	172.8*	8.6	182.6*	107.2	96.6
O=C(/C=C\c1ccco1)c1ccc(NC(=O)c2ccco2)cc1	2.31	-29.6	125.6	106.0	132.5	-2.3	.	.	.
C=CCN1CCN(C(c2cc(OC)ccc2OC)c2nnnn2CC2CCCO2)CC1 (centres undefined)	0.96	2.8	97.4	110.4	-3.4	-9.4	.	.	.
Cc1occc1C(=O)Nc1ccc2c(c1)CCC2	4.66*	-61.2	156.5*	96.2	143.8*	4.0	176.1*	130.2	108.8
CCCCCCc1nc2ccccc2c(=O)n1NC(=O)c1c(O)c2cccc3c2n(c1=O)CC3	.	-0.8	99.5	109.9	16.7	-8.5	.	.	.
Cc1ccc2cc3c(N)c(C(=O)N4CCOCC4)sc3nc2c1	1.65	-61.8	156.3*	87.9	178.0*	22.6	117.3	103.9	110.7*
CCC(C)(C)NC(=S)Nc1ccc(-c2nc3ccc(C)cc3s2)cc1	2.47	-86.0	176.6*	81.6	172.6*	20.6	199.6*	129.7	106.7
CC(=O)NCCCNS(=O)(=O)c1ccc(C)cc1	1.19	-7.7	105.5	93.3	5.4	11.9	.	.	.
COc1cc(OC)c(OC)cc1/C=C1\CCC(C2CCCC2)C1=O (centres undefined)	1.29	8.0	90.5	101.9	8.4	-0.7	.	.	.
CC(/C=N/NC(=O)c1cccs1)=C\c1ccco1	5.55*	-73.2	171.4*	102.2	160.1*	2.5	172.6*	128.0	109.5
CCOC(=O)CSc1nc2cc(OC)ccc2cc1C#N	8.11*	-75.2	168.1*	103.9	172.7*	-2.0	258.5*	144.7*	111.8*
N#C/C(=C\c1cccnc1)c1nc2c(s1)CCCC2	4.16*	-70.9	165.2*	105.4	146.9*	-4.3	184.6*	133.0	101.8
Cc1ccc(C(=O)Nc2ccon2)cc1S(=O)(=O)N1CCOCC1	0.97	-4.1	103.8	101.6	-26.6	-0.4	.	.	.
O=C(Nc1ccccc1)c1ccccc1OCc1ccc(S(=O)(=O)N2CCOCC2)cc1	1.22	-3.2	102.0	96.1	8.2	6.2	.	.	.
CC(=O)Nc1cccc(-c2csc(Nc3cc(C)ccn3)n2)c1	2.4	-57.6	151.6*	110.3	138.4*	-4.2	174.3*	129.8	114.7*
SMILES	NF-kB neuron act	STAT1 inh	STAT1 activator	STAT3 activator	APP 5'UTR act	STAT3 inh	STAT1 act conf	NFkB act	STAT3 act STAT1c
O=C(Nc1ccc(-c2nc3ncccc3o2)cc1)c1ccc(Br)o1	1.44	-6.8	106.3	81.3	-3.4	24.8	.	.	.
c1ccc(-c2nnc(-c3cccc(-c4nnc(-c5ccccc5)o4)c3)o2)cc1	.	-3.4	105.8	101.6	-4.3	0.3	.	.	.
COc1cc(C)c(Cl)cc1S(=O)(=O)NC1CC(C)(C)NC(C)(C)C1	0.98	0.4	97.8	99.2	19.6	7.9	.	.	.
O=C(C1=C[C@@H](C2CC2)C[C@@H](OCCCCO)O1)N1CCN(Cc2ccccc2)CC1	0.93	7.1	94.8	.	14.9	.	.	.	.
O=C(O)C1=C[C@@H](C2CCCCC2)C[C@@H](OCc2ccc(CO)cc2)O1	1.55	-0.8	102.2	.	1.7	.	.	.	.
CCC(=O)Nc1cccc(-c2nnc(SCC(=O)NCc3ccco3)n2C)c1	1.27	-7.9	107.2	97.9	-1.3	5.0	.	.	.
COc1ccc(C2=NN(C(C#N)c3ccc(OC)cc3)C(c3ccccc3)C2)cc1 (centres undefined)	5.98*	-79.9	171.5*	99.9	108.7	1.0	127.5	128.6	99.8
CCOC(=O)c1sc2nc3c(cc2c1N)COC(C(C)C)C3 (centres undefined)	1.38	-125.5	214.4*	70.6	144.9*	37.3	233.0*	109.6	75.3
CC(NC(=O)c1ccnn1C)C1CCCO1 (centres undefined)	1.02	-1.9	101.9	98.2	7.8	2.0	.	.	.
COc1ccccc1NC(=S)N(CCN1CCCCCC1)Cc1cccs1	1.18	2.9	96.6	95.7	16.3	15.9	.	.	.
Nc1nc(-c2cccnc2)nc2sc3c(c12)CCCC3	5.61*	-66.7	159.2*	97.8	93.3	5.9	212.9*	146.2*	116.4*
CC(=O)OCCCN1c2ccccc2Nc2nnc(-c3ccccc3)cc21	2.1	-63.4	158.0*	91.5	171.3*	13.5	192.4*	126.7	95.3
Clc1ccc(-c2cn3c(n2)SCC3)cc1	4.76*	-66.4	158.4*	77.0	153.1*	32.8	182.7*	137.1*	122.2*
N/C(=N\OC(=O)c1cccs1)c1cccc([N+](=O)[O-])c1	2.02	-28.0	125.8	96.5	51.0	9.4	.	.	.

High-throughput results: PubChem, several laboratories
